Drawing on ChEMBL document CHEMBL1811864 (Bioorg Med Chem, 2011), this text covers Activity, inhibition and IC50 for 13 molecules.

Structures are written as SMILES.

In general, inhibition refers to the drop in the measured response relative to a control, in per cent. Broadly, the IC50 is the point on the concentration scale where inhibition reaches its midpoint.

Series [1] relates to Aliivibrio fischeri. Nature of the series: Growth inhibition of Vibrio fischeri ESI 114 (delta-LuxI) at 10 uM after 4 to 16 hrs. The following applies: in vivo. The format is organism-based. In a few lines: (§1)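 Bacterial growth was monitored over the reporter gene assay time course (4–16 h) with compounds at 10 µM.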
Series [2] concerns Escherichia coli DH5[alpha]. Nature of the series: Antagonist activity at Escherichia coli DH5alpha (pJN105L + pSC11) LasR assessed as inhibition of OdDHL-induced quorum sensing activation at 10 uM after 8 hrs by beta-galactosidase reporter gene assay relative to untreated control. The format is functional.
Series [3] concerns Agrobacterium tumefaciens. Nature of the series: Growth inhibition of Agrobacterium tumefaciens WCF (pCF372) at 10 uM after 4 to 16 hrs. The format is organism-based. The following applies: in vivo. In short, it runs like this: as §1
The target of series [4] is T1, Transcriptional activator protein LuxR (Aliivibrio fischeri) (UniProt P12746).
T1 sequence (whole entry): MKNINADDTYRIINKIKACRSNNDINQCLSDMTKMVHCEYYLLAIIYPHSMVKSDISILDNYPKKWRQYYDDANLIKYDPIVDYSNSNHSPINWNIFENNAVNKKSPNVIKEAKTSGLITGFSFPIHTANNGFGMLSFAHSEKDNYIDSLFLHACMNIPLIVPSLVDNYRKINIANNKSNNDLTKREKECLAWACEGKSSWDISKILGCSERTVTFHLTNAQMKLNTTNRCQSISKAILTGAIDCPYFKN
Nature of the series: Agonist activity at Vibrio fischeri ESI 114 (delta-LuxI) LuxR at 10 uM after 8 hrs by […] relative to […]. The format is functional. In a few lines: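 V. fischeri ESI 114 lacking LuxI synthase but keeping its native lux operon; LuxR activity read as luminescence. Compounds were screened at 10 µM alone, without native AHL. Signal was normalized to the native-ligand positive control.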

The target in series [5] is T2, Transcriptional activator protein LasR (Pseudomonas aeruginosa (strain ATCC 15692 / PAO1 / 1C / PRS 101 / LMG12228)) (UniProt P25084).
T2 sequence (whole entry): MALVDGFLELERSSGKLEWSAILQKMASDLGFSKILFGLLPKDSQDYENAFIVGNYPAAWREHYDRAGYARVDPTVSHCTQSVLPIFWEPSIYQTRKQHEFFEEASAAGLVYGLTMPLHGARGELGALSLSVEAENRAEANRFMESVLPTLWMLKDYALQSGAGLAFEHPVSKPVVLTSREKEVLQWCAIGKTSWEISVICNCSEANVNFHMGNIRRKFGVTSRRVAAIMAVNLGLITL
Nature of the series: Agonist activity at Pseudomonas aeruginosa PAO1 MW1 (pUM15) LasR at 10 uM after 8 hrs by YFP fluorescence reporter gene assay relative to OdDHL. On the technique in general: A reporter such as luciferase makes a cellular process visible.

Series [6] concerns Pseudomonas aeruginosa. Nature of the series: Growth inhibition of Pseudomonas aeruginosa PAO1 MW1 (pUM15) at 10 uM after 4 to 16 hrs. The format is organism-based. The following applies: in vivo. In short, it runs like this: as §1
Series [7] deals with T1, Transcriptional activator protein LuxR (Aliivibrio fischeri). Nature of the series: Antagonist activity at Vibrio fischeri ESI 114 (delta-LuxI) LuxR assessed as inhibition of […]-induced quorum sensing activation at 10 uM after 8 hrs by […] relative to untreated control. The format is functional.
Series [8] addresses T3, Transcriptional activator protein TraR (Agrobacterium tumefaciens) (UniProt P33905).
T3 sequence (whole entry): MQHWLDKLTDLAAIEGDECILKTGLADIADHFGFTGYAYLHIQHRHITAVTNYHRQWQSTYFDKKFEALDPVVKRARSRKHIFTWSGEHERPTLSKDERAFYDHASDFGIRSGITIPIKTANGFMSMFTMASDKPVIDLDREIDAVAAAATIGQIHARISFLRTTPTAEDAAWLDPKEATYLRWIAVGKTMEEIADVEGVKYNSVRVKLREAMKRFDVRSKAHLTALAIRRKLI
Nature of the series: Agonist activity at Agrobacterium tumefaciens WCF (pCF372) TraR at 10 uM after 8 hrs by beta-galactosidase reporter gene assay relative to […]. The format is functional.

Series [9] deals with Escherichia coli. Nature of the series: Growth inhibition of Escherichia coli DH5alpha (pJN105L + pSC11) at 10 uM after 4 to 16 hrs. The format is organism-based, DH5[alpha]. The following applies: in vivo. In a few lines: as §1
The test system of series [10] is Escherichia coli DH5[alpha]. Nature of the series: Agonist activity at Escherichia coli DH5alpha (pJN105L + pSC11) LasR at 10 uM after 8 hrs by beta-galactosidase reporter gene assay relative to OdDHL. The format is functional.
Series [11] can be described thus: Antagonist activity at Escherichia coli DH5alpha (pJN105L + pSC11) LasR assessed as inhibition of OdDHL-induced quorum sensing activation after 8 hrs by beta-galactosidase reporter gene assay. The format is functional, Escherichia coli DH5[alpha].
In series [12] the target is T4, Transcriptional activator protein LuxR (Aliivibrio fischeri, UniProt P12746).
T4 sequence (P12746 whole entry): T1 sequence (whole entry)
Nature of the series: Antagonist activity at Vibrio fischeri ESI 114 (delta-LuxI) LuxR assessed as inhibition of OHHL-induced quorum sensing activation after 8 hrs by […].

In series [13] the target is T3, Transcriptional activator protein TraR (Agrobacterium tumefaciens). Nature of the series: Antagonist activity at Agrobacterium tumefaciens WCF (pCF372) TraR assessed as inhibition of […]-induced quorum sensing activation at 10 uM after 8 hrs by beta-galactosidase reporter gene assay relative to untreated control. The format is functional.

For the molecule `O=C(CCc1cc2ccccc2[nH]1)NC1CCSC1=O` (racemic), the Activity result in [1] is “Non-toxic”; in [3], “Non-toxic”; in series [4] it was 0%; in [5], 3%; in series [6], “Non-toxic”; in series [8], 6%. The values for the Activity result in series [9] and in series [10] were “Non-toxic” and 72%, respectively. Further, the results for the inhibition in series [2] and in [7] were 54% and 75%, respectively.
With `CCCCCC(=O)N[C@H]1CCSC1=O`, the Activity entry is “Non-toxic” in series [1]; “Non-toxic” in series [3]; 0% in series [4]; 20% in [5]; “Non-toxic” in series [6]; 0% in series [8]. Besides, the figures for the Activity entry in series [9] and in [10] were “Non-toxic” and 1%, respectively. For the same molecule, the inhibition in series [2] came to 59%; in [7], 93%. Further, the IC50 in series [11] stood at 1100 nM; in series [12] it was 840 nM.
As for `COc1ccc(CC(=O)N[C@H]2CCSC2=O)cc1`, the Activity result in series [1] was “Non-toxic”; in [3], “Non-toxic”; in series [4], 1%; in [5], 7%; in [6] it was “Non-toxic”; in [8], 0%. Moreover, the values for the Activity entry in [9] and in series [10] were “Non-toxic” and 1%, respectively. Moreover, the inhibition in [2] worked out at 51%; in series [7], 70%. Moreover, the IC50 in series [11] turned out to be 7200 nM.
In the case of `CCCCCCCCCC(=O)CC(=O)NC1CCSC1=O` (racemic), the Activity entry in series [1] was “Non-toxic”; in series [3], “Non-toxic”; in series [4], 0%; in series [5], 127%; in series [6], “Non-toxic”; in [8], 1%. Moreover, the Activity entry was “Non-toxic” in series [9] and 102% in series [10]. Also, the figures for the inhibition in series [13] and in [7] were 51% and 91%, respectively.
Turning to `O=C(Cc1ccc(Br)cc1)NC1CCSC1=O` (racemic), the Activity entry in [1] is “Non-toxic”; in series [3], “Non-toxic”; in series [4], 0%; in series [5] it was 5%; in series [6], “Non-toxic”; in series [8] it was 1%. Moreover, the Activity entry was “Non-toxic” in series [9] and 8% in [10]. Besides, the results for the inhibition in series [2], in series [13] and in series [7] were 68%, 25% and 91%, respectively.
For the molecule `O=C(Cc1ccc(-c2ccccc2)cc1)NC1CCSC1=O` (racemic), the Activity entry was “Non-toxic” in [1]; “Non-toxic” in series [3]; 0% in series [4]; 1% in series [5]; “Non-toxic” in series [6]; 11% in series [8]. The Activity result in [9] is listed as “Non-toxic”. For the same molecule, the figures for the inhibition in series [2], in [13] and in series [7] were 45%, 26% and 85%, respectively.
`O=C(Cc1cccc([N+](=O)[O-])c1)NC1CCSC1=O` (racemic): the Activity result was “Non-toxic” in series [1]; “Non-toxic” in [3]; 26% in series [4]; 3% in series [5]; “Non-toxic” in [6]; 0% in [8]. The Activity entry in series [9] is “Non-toxic”; in series [10], 81%. The inhibition in series [2] is -3%; in series [13] it was 30%; in series [7] it was 30%.
On to `O=C(Cc1ccccc1)N[C@H]1CCSC1=O`, for which the Activity entry in [1] was “Non-toxic”; in series [3], “Non-toxic”; in series [4], 0%; in series [5], 2%; in series [6], “Non-toxic”; in [8], 3%. For the same molecule, the Activity entry in series [9] is “Non-toxic”; in series [10], 2%. The inhibition in series [2] stood at 65%; in series [7] it was 34%. In addition, the IC50 in [11] came to 2500 nM.
As to `O=C(Cc1ccccc1)NC1CCSC1=O` (racemic), the Activity result was “Non-toxic” in series [1]; “Non-toxic” in [3]; 0% in [4]; 17% in [5]; “Non-toxic” in series [6]; 0% in series [8]. Moreover, the values for the Activity result in series [9] and in series [10] were “Non-toxic” and 3%, respectively. Besides, the values for the inhibition in series [2], in series [13] and in series [7] were 61%, 13% and 30%, respectively.
In the case of `CCCC(=O)N[C@H]1CCSC1=O`, the Activity result in series [1] is “Non-toxic”; in series [3] it was “Non-toxic”; in series [4], 0%; in [5], 22%; in [6], “Non-toxic”; in series [8] it was 0%. The Activity result in series [9] was “Non-toxic”; in series [10] it was 4%. For the same molecule, the inhibition turned out to be 17% in [2] and 42% in series [7].
For `O=C(Cc1ccc(Br)cc1)N[C@H]1CCSC1=O`, the Activity entry is “Non-toxic” in series [1]; “Non-toxic” in series [3]; 0% in series [4]; 8% in series [5]; “Non-toxic” in series [6]; 0% in series [8]. Moreover, the values for the Activity result in series [9] and in [10] were “Non-toxic” and 2%, respectively. The inhibition in [2] worked out at 80%; in series [7], 97%. In addition, the IC50 in series [11] is 400 nM; in [12], 770 nM.
For the molecule `COc1ccc(CC(=O)NC2CCSC2=O)cc1` (racemic), the Activity result in series [1] is “Non-toxic”; in [3], “Non-toxic”; in series [4], 0%; in series [5], 4%; in [6] it was “Non-toxic”; in series [9], “Non-toxic”. Moreover, the Activity in series [10] came to 0%. Also, the inhibition amounted to 48% in series [2] and 59% in series [7].
For `O=C(Cc1ccc(-c2ccccc2)cc1)N[C@H]1CCSC1=O`, the Activity result in series [1] was “Non-toxic”; in [3] it was “Non-toxic”; in series [4], 0%; in [5], 3%; in series [6], “Non-toxic”; in series [8], 0%. Further, the Activity entry was “Non-toxic” in [9] and 9% in [10]. The values for the inhibition in series [2], in series [13] and in series [7] were 56%, 9% and 98%, respectively. The IC50 in series [11] was found to be 2900 nM; in [12] it was 350 nM.
